Results: PMC11923060 (Scientific Reports, 2025)

What was measured:
testes [1] = assay: Western blot of junction proteins in testicular tissue; format: in vivo, Kunming mice; conditions: Days 20 and 40, + LPS, vs LPS group, n = 10 mice/group
In short: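 Male Kunming mice (8–10 wk), n = 10/group, gavaged with test peptide 0.5 mg/kg or antibiotic control 25 mg/kg in 200 µL saline for 20 d (10 doses) or 40 d (20 doses), then one i.p. LPS 5 mg/kg; killed 24 h later. ~100 mg testis homogenized in RIPA/protease inhibitors; PVDF blocked in skim milk 2 h, primary antibody overnight 4 °C, secondary 2 h, ECL.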

testes [2] = assay: Immunofluorescence of tight junction proteins in testicular tissue; format: in vivo, Kunming mice; conditions: Days 20 and 40, + LPS, compared to the LPS group, n = 10 mice/group

Substance: polymyxin B
- protein expression of TWIST1 (Western blot) (testes [1]): significantly inhibited
- expression of Claudin-1 (immunofluorescence) (testes [2]): significant increases
- expression of N-cadherin (immunofluorescence) (testes [2]): significant increases
